OX1R antag-1: antagonists of human orexin 1 receptor (OX1R) | Orexin/Hypocretin receptor type 1 (Homo sapiens), O43613 | OX1R-expressing cells, FRET antagonist read-out | inhibition, % at 6.6 µM | actives 1.8% (n = 330,000); in the data active = inhibition mostly above about 38%, no sharp cut-off; inactive = mostly below about 40%
TAAR1 agonist: human TAAR1 agonists, primary screen, Fluo-8 calcium fluorescence, CHO RD-HGA16 cells | vehicle wells 0%, saturating PEA agonist 100% | Trace amine-associated receptor 1 (Homo sapiens), Q96RJ0 | activation, % at 3 µM | AID 624467, 2012 | actives 0.99% (n = 360,000);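 active = activation above the mean activation of all test compounds in the run plus 3 SD, cut at about 38% in these data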
Target sequence (Q96RJ0 whole entry, looked up): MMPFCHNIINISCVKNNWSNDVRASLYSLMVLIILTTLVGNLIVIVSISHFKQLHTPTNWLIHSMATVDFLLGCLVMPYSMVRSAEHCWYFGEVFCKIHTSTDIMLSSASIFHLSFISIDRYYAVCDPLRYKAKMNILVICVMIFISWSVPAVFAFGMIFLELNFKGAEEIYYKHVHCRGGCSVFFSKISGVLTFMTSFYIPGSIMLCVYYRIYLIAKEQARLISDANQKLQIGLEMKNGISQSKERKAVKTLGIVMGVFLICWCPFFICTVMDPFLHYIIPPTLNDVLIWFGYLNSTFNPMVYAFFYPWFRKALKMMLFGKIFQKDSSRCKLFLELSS
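System: CHO-derived RD-HGA16 cells with stable Gα16 and human TAAR1 / Times: 17-24 h plating, Fluo-8 75 min 37 °C, 30 min RT / Technique: calcium-sensitive Fluo-8 signal, excitation 470-495, emission 515-575 nm / Measure: % activation relative to PEA EC100 response / Benchmarks: DMSO and PEA EC100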
GPR7 antag: GPR7 receptor antagonists, primary screen, cell-based, fluorescence, single concentration | Neuropeptides B/W receptor type 1 (Homo sapiens), P48145 | GPR7-expressing cells, fluorescence antagonist assay | inhibition, % at 4.4 µM | actives 1.1% (n = 290,000); in the data active = inhibition above about 16%, passing the limit was not always enough;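 also: cells stimulated with the agonist NPW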
Target sequence (P48145 whole entry, looked up): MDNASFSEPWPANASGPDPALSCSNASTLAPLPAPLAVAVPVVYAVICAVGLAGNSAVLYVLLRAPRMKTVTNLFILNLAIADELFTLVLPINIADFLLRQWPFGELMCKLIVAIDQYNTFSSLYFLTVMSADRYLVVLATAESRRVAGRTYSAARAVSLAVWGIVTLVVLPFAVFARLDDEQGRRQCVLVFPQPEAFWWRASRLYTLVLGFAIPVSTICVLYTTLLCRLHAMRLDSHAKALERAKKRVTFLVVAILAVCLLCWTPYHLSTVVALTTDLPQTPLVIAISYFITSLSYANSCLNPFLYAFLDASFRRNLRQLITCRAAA
CHO parental Ca: ATP-evoked calcium signal inhibitors, parental CHO, primary screen, counter-screen for OX1R antagonist project, cell-based, fluorescence, Fluo-8 calcium dye. parental CHO-K1, ATP-induced calcium, Fluo-8 fluorescence. inhibition, % at 5.6 µM. actives 0.63% (n = 330,000);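 active = inhibition above that plate's mean sample inhibition plus 3 SD, cut at about 26% in these data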
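Material: Parental CHO cells | Reagent: ATP | Compound dosing: Single nominal dose of 5.6 µM per compound | Detection: Intracellular calcium via Fluo-8 no-wash fluorescent dye | Read-out: % inhibition of ATP-induced calcium mobilization | Benchmarks: Low control ATP plus DMSO, high control DMSO only | Replicates: Singlicate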
OX1R antag-2: OX1R (HCRTR1) antagonists, primary screen, fluorescence, CHO/OX1R cells, Fluo-8 calcium, orexin A; Orexin/Hypocretin receptor type 1 (Homo sapiens), O43613; Fluo-8 calcium fluorescence; inhibition, % at 5 µM; actives 0.43% (n = 330,000); AID 434989, 2010;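 active = inhibition above its plate's threshold, mean inhibition of all tested compounds on the plate plus 3 SD, cut at about 37% in these data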
TAAR1 antag: human TAAR1 antagonists, primary screen, Fluo-8 calcium fluorescence, CHO RD-HGA16 cells | antagonist | actives 1.5% (n = 360,000) | AID 624466, 2012 | Trace amine-associated receptor 1 (Homo sapiens), Q96RJ0 | inhibition, % at 3 µM;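 active = inhibition above a per-plate cutoff, the mean inhibition of test compounds on that plate plus 3 SD, cut at about 49% in these data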
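Material: RD-HGA16 CHO cells with stable hTAAR1 and Gα16; Dosing: single nominal final test compound concentration of 3 µM; Schedule: seeding 17-24 h prior, 75-min 37 °C, 30-min RT dye loading; Detection: kinetic Fluo-8 calcium fluorescence measurement; Measure: % inhibition from peak post-agonist over basal fluorescence ratio; Benchmarks: vehicle and agonist controls.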
GPR7 antag cf: GPR7 receptor antagonists, confirmation, cell-based, fluorescence, single concentration; shares compounds with GPR7 antag; GPR7-expressing cells, calcium fluorescence antagonist mode; inhibition, % at 4.4 µM; actives 52% (n = 2,400); AID 1952, 2009; in the data active = inhibition above about 24%;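 also: stimulated with the GPR7 agonist NPW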
MCHR1 antagonist: MCHR1 antagonists in cells, counter-screen for GPR7 antagonist project, cell-based, fluorescence, human | shares compounds with GPR7 antag | MCHR1-expressing cells, fluorescence antagonist assay | inhibition, % at 4.4 µM | actives 62% (n = 2,400); in the data active = inhibition above about 22%
A number is an active result; - = inactive; . = no result given; ! = not active in a repeat. An excerpt weighted towards active compounds, which were near 4.5% of everything screened.

SMILES	OX1R antag-1	TAAR1 agonist	GPR7 antag	CHO parental Ca	OX1R antag-2	TAAR1 antag	GPR7 antag cf	MCHR1 antagonist
CC(C)c1ccc(C(C)NC(=S)NC2CCCCC2)cc1 (stereo unspecified)	.	-	-	.	.	-	.	.
O=C(c1cccc(Cl)c1)N1CCN(C2CCCCC2)CC1	-	-	50	-	-	-	-	-
Cc1ccc(S(=O)(=O)N(CC(=O)N2CCc3ccccc3C2)c2ccc(Cl)c(Cl)c2)cc1	-	-	-	-	-	-	.	.
Cc1cccc2c1NC(=O)C2(c1ccc(O)cc1)c1ccc(O)cc1	-	-	67	-	-	-	79	49
CC(C)(C)c1ccc(C(=O)c2c[nH]c(C(=O)NCCc3ccccn3)c2)cc1	-	-	-	-	-	-	.	.
Cc1ccc(S(=O)(=O)N(c2cccc(C(F)(F)F)c2)C2C=CS(=O)(=O)C2)cc1 (stereo unspecified)	-	-	23	-	-	-	-	-
COc1ccc2nc(C)cc(N/N=C/c3cccc(OC)c3O)c2c1	-	-	-	-	-	-	.	.
NS(=O)(=O)c1cc(C(=O)OCC(=O)c2ccccc2)c(Cl)cc1Cl	-	-	21.8	-	-	-	-	-
O=C(Nc1ccccc1)c1nc[nH]c1C(=O)Nc1ccccc1F	.	-	.	.	.	-	.	.
COc1ccc2c(c1)C(C)CC(C)(C)N2C(=O)CSc1nc2ccccc2s1 (stereo unspecified)	-	-	22	-	-	-	26	54
O=[N+]([O-])c1c(Nc2cccc(O)c2)cc(Cl)c2nonc12	94	-	35	43	47	-	81	101
CN1OC[C@@H]2CN(C(=O)c3ccc([N+](=O)[O-])cc3)[C@H](c3ccccc3Br)C[C@@H]21	.	-	.	.	.	-	.	.
NC(=O)C1CCN(c2cc(Cl)ccc2[N+](=O)[O-])CC1	-	-	26	-	-	-	-	-
CO/N=C(\C(=O)O)c1csc(NN=C(C)C)n1	-	-	-	-	-	-	.	.
COc1ccccc1Nc1cc(C(=O)NCc2cccnc2)c2ccccc2n1	-	-	-	-	-	-	.	.
CCCCCCCCCCCCCCCCn1cc[n+](C)c1	-	-	31!	71	85	-	94	99
Cc1cccc(OCC(O)Cn2c(=N)n(CCN3CCCCC3)c3ccccc32)c1 (stereo unspecified)	-	-	38	-	-	-	45	40
CCCOC(=O)C1=C(C)NC(=O)NC1c1cc2c(cc1Br)OCO2 (stereo unspecified)	-	-	-	-	-	-	.	.
COc1ccc(Cc2nnc(NC(=O)c3ccccc3[N+](=O)[O-])s2)cc1	-	-	-	-	-	-	.	.
CCCCNC(=NCc1cccc(C(F)(F)F)c1)Nc1ccccc1	-	-	44	-	-	-	49	31
Cc1cc(C)n(-c2ccc(C(=O)Nc3ccc(S(=O)(=O)NCc4ccco4)cc3)cc2)n1	-	-	45	-	-	62	67	70
CN(C(=O)CN1C(=O)C2C3CC(C(Br)C3Br)C2C1=O)C1CCCCC1 (stereo unspecified)	-	-	23	-	-	-	39	-
COc1ccc2no[n+]([O-])c2c1	-	.	-	-	-	.	.	.
CCn1c(-c2ccc(N(C)C)cc2)nc2ccccc21	-	-	37	-	-	-	-	26
O=C(NCCc1ccccc1)c1cccs1	-	-	-	-	-	-	.	.
SMILES	OX1R antag-1	TAAR1 agonist	GPR7 antag	CHO parental Ca	OX1R antag-2	TAAR1 antag	GPR7 antag cf	MCHR1 antagonist
COc1ccc(OC)c(NC(=O)NNC(=O)COc2ccc(F)cc2F)c1	-	-	-	-	-	-	.	.
CNCCCOc1ccc(C(C)(C)c2ccccc2)cc1	.	.	-	.	.	.	.	.
Cc1ccc(C)c(-n2c3nc(=O)[nH]c(=O)c-3cc3cc([N+](=O)[O-])ccc32)c1	-	-	22	-	-	-	42	43
CN(C)CCNC(=O)c1cc2c(s1)-c1ccc(Cl)cc1SC2	.	-	69.1	.	.	-	93.0	93.5
O=S(=O)(c1cccs1)N1CCN(Cc2cccc(F)c2)CC1	-	-	30	-	-	-	-	-
CN(C)c1ccc(-c2nn3c(-c4ccccc4Cl)nnc3s2)cc1	59	-	25	-	-	-	33	75
CCOc1ccc(S(=O)(=O)Nc2ccc(C(=O)N3CCCC3)cc2)cc1	-	-	-	-	-	-	.	.
O=C1CCCN2N=C(SCC(=O)Nc3ccc(F)cc3F)SC2=N1	-	-	-	-	-	-	.	.
CC(C)(C)C(=O)Nc1nc(=S)ss1	-	-	-	-	-	-	.	.
N#Cc1cccc(C(=O)C(=O)N2CCN(c3ccccc3)CC2)c1	.	-	.	.	.	-	.	.
O=C(OCc1ccccc1)N1CCC2CC1c1cc(NCCc3ccccc3)ccc12 (stereo unspecified)	.	-	.	.	.	-	.	.
CCOC(=O)C1(CCCc2ccccc2)CCN(C2CCSCC2)CC1	.	-	43	.	.	-	50	33
CC(NC(=O)Cc1ccc(S(=O)(=O)N2CCOCC2)s1)c1ccc(Cl)c(Cl)c1 (stereo unspecified)	-	-	.	-	-	-	.	.
Clc1ccc(CN=C(Nc2ccccc2)NC2CCCCC2)cc1	-	-	40	-	-	-	57	45
O=C(NC1CCCCC1)C(c1ccncc1)N(Cc1ccc2c(c1)OCO2)C(=O)c1cnsn1 (stereo unspecified)	-	-	26.1	-	-	-	30.3	-
CCc1ccc(CNC(=O)Cn2nc(-c3ccccc3)ccc2=O)cc1	-	-	31	-	-	-	-	-
CC1CCN(CCCNC(=O)c2ccc(CSCc3cccc(Cl)c3)o2)CC1	-	-	22	-	-	-	-	-
